Laboratory results as given in ChEMBL document CHEMBL4304771, “Design, synthesis and biological activity of N-(2-phenoxy)ethyl imidazo[1,2-a]pyridine-3-carboxamides as new antitubercular agents” (Eur J Med Chem, 2019).
Converted amounts (≈) assume the structure as drawn.

Key:
[1] = test system: Mycobacterium tuberculosis; test: Antitubercular activity against Mycobacterium tuberculosis H37Rv ATCC 27294 assessed as parasite growth inhibition measured after 7 days incubation by microplate alamar blue assay; assay type: functional; details: H37Rv ATCC 27294, 168 h
Method in brief: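 Strains grown to late log phase in 7H9 with 0.2% glycerol, 0.05% Tween 80 and 10% ADC. Cells washed, resuspended in PBS, filtered (8 µm) and frozen at -80 °C. Two-fold compound dilutions, 2 × 10⁵ CFU per well, 37 °C for 7 days. Tween 80 and Alamar blue then added for 16-24 h; fluorescence read at ex 530/em 590 nm. MIC = lowest concentration giving ≥90% fluorescence reduction versus mean of bacterium-only controls.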

[2] = Half-life in ICR mouse at 50 mg/kg, po administered as single dose measured for 24 hrs by HPLC analysis; assay type: ADME, organism-based; details: in vivo
Method in brief: (§1)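 Female SPF ICR mice (18–22 g), fasted overnight, 3 per group, got a single oral 50 mg/kg dose as a suspension in 0.5% CMC. Jugular blood was drawn at 0.25, 0.5, 1, 2, 4, 6, 8 and 24 h, and serum was stored at −20 °C. Proteins were precipitated with acetonitrile, and extracts were dried, redissolved in acetonitrile and run by HPLC. Parameters came directly from the concentration–time data.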

[3] = Mean residence time in ICR mouse at 50 mg/kg, po administered as single dose measured for 24 hrs by HPLC analysis; assay type: ADME, organism-based; details: in vivo; method in brief: as §1
[4] = Tmax in ICR mouse at 50 mg/kg, po administered as single dose measured for 24 hrs by HPLC analysis; assay type: ADME, organism-based; details: in vivo; method in brief: as §1
[5] = AUC (0 to infinity) in ICR mouse at 50 mg/kg, po administered as single dose measured for 24 hrs by HPLC analysis; assay type: ADME, organism-based; design: dose 50 mg/kg, route oral, time infinity; details: in vivo; method in brief: as §1
[6] = Acute toxicity in ICR mouse assessed as animal survival at 500 mg/kg, po administered as single dose measured for 7 days; assay type: organism-based; details: in vivo
Method in brief: (§2)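 Female ICR mice, 18-22 g, five per group, randomly assigned, fasted overnight. Single oral dose of 500 mg/kg suspended in 5% CMC; controls got 5% CMC alone (0.5 mL). Watched continuously for 4 h, then hourly to 24 h, then every 8 h for 7 days for deaths or changes. Read-out was survivors/total.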

[7] = Cmax in ICR mouse at 50 mg/kg, po administered as single dose measured for 24 hrs by HPLC analysis; assay type: ADME, organism-based; design: dose 50 mg/kg, route oral; details: in vivo; method in brief: as §1
[8] = Acute toxicity in ICR mouse assessed as decrease in animal survival at 500 mg/kg, po administered as single dose measured for 7 days; assay type: organism-based; details: in vivo, 168 h; method in brief: as §2
[9] = Half-life in human hepatocytes; assay type: ADME, cell-based, Hepatocyte

SMILES	MIC [1]	other results
CCc1nc2ccc(Br)cn2c1C(=O)NCCOc1ccc(N2CCN(C)CC2)cc1	1 µg/mL (≈ 2.06 µM)	–
Cc1nc2cc(Cl)ccn2c1C(=O)NCCOc1ccc(Br)cc1	2.68 µg/mL (≈ 6.56 µM)	–
Cc1ccc2nc(C3CC3)c(C(=O)NCCOc3ccc(Br)cc3)n2c1	0.052 µg/mL (≈ 0.126 µM)	–
COc1ccc2nc(C)c(C(=O)NCCOc3ccc(N4CCC(C(F)(F)F)CC4)cc3)n2c1	0.0625 µg/mL (≈ 0.131 µM)	half-life [2]: 55 min; MRT [3]: 64.2 min; Tmax [4]: 19.8 min; AUC(0-inf) [5]: 754 ng·h/mL; survival at 168 h [6]: 100%; Cmax [7]: 638 ng/mL
Cc1nc2cccc(Cl)n2c1C(=O)NCCOc1ccc(Br)cc1	2.52 µg/mL (≈ 6.18 µM)	–
Cc1nc2c(Cl)cccn2c1C(=O)NCCOc1ccc(Br)cc1	0.505 µg/mL (≈ 1.24 µM)	–
O=C(NCCOc1ccc(Br)cc1)c1c(C2CC2)nc2cc(Cl)ccn12	32 µg/mL (≈ 73.6 µM)	–
CCc1nc2ccc(Cl)cn2c1C(=O)NCCOc1ccncc1	> 32 µg/mL	–
COc1ccc2nc(C)c(C(=O)NCCOc3ccc(N4CC5CCCCC5C4)cc3)n2c1 (configuration not stated)	0.0625 µg/mL (≈ 0.139 µM)	Activity [8]: Toxic
Cc1ccc2nc(C)c(C(=O)NCCOc3ccncc3)n2c1	> 32 µg/mL	–
CCCc1nc2ccc(C)cn2c1C(=O)NCCOc1ccc(Br)cc1	0.415 µg/mL (≈ 0.997 µM)	–
CCc1nc2ccc(Br)cn2c1C(=O)NCCOc1ccc(N2CCC(C(F)(F)F)CC2)cc1	0.0625 µg/mL (≈ 0.116 µM)	half-life [2]: 283 min; MRT [3]: 113 min; Tmax [4]: 45 min; AUC(0-inf) [5]: 7120 ng·h/mL; survival at 168 h [6]: 100%; Cmax [7]: 5080 ng/mL
CCc1nc2ccc(Br)cn2c1C(=O)NCCOc1ccc(N2CCCCC2)cc1	0.0625 µg/mL (≈ 0.133 µM)	half-life [2]: 251 min; MRT [3]: 169 min; Tmax [4]: 15 min; AUC(0-inf) [5]: 818 ng·h/mL; survival at 168 h [6]: 100%; Cmax [7]: 983 ng/mL
CCc1nc2c(Cl)cccn2c1C(=O)NCCOc1ccc(Br)cc1	17.5 µg/mL (≈ 41.4 µM)	–
COc1ccc(OCCNC(=O)c2c(C3CC3)nc3ccc(C)cn23)cc1	0.027 µg/mL (≈ 0.0739 µM)	half-life [9]: 7.8 min
Cc1ccn2c(C(=O)NCCOc3ccc(Br)cc3)c(C)nc2c1	0.463 µg/mL (≈ 1.19 µM)	–
CCc1nc2cc(Cl)ccn2c1C(=O)NCCOc1ccc(Br)cc1	6.35 µg/mL (≈ 15 µM)	–
Cc1nc2ccc(F)cn2c1C(=O)NCCOc1ccc(Cl)cc1	3.84 µg/mL (≈ 11 µM)	–
CCc1nc2ccc(Cl)cn2c1C(=O)NCCOc1ccc(OC)cc1	0.056 µg/mL (≈ 0.15 µM)	–
Cc1nc2ccc(Br)cn2c1C(=O)NCCOc1ccc(Br)cc1	0.358 µg/mL (≈ 0.79 µM)	–
Cc1nc2ccc(F)cn2c1C(=O)NCCOc1ccc(Br)cc1	1.21 µg/mL (≈ 3.08 µM)	–
Cc1nc2ccc(Cl)cn2c1C(=O)NCCOc1ccc(Br)cc1	0.488 µg/mL (≈ 1.19 µM)	–
CCCc1nc2ccc(F)cn2c1C(=O)NCCOc1ccc(Cl)cc1	1.14 µg/mL (≈ 3.04 µM)	–
CCCc1nc2ccc(F)cn2c1C(=O)NCCOc1ccc(Br)cc1	2.68 µg/mL (≈ 6.38 µM)	–
CCc1nc2ccc(Cl)cn2c1C(=O)NCc1ccc(N2CCC(c3ccc(OC(F)(F)F)cc3)CC2)cc1 [TELACEBEC]	0.0625 µg/mL (≈ 0.112 µM)	–
O=c1nc(N2CCN(CC3CCCCC3)CC2)sc2c([N+](=O)[O-])cc(C(F)(F)F)cc12 [MACOZINONE]	0.0625 µg/mL (≈ 0.137 µM)	–

SMILES	MIC [1]	other results
Cc1ccn2c(C(=O)NCCOc3ccc(Br)cc3)c(C3CC3)nc2c1	5 µg/mL (≈ 12.1 µM)	–
CCc1nc2ccc(C)cn2c1C(=O)NCCOc1ccc(OC)cc1	0.023 µg/mL (≈ 0.0651 µM)	half-life [9]: 19.5 min
O=C(NCCOc1ccc(Br)cc1)c1c(C2CC2)nc2ccc(Cl)cn12	0.098 µg/mL (≈ 0.225 µM)	–
CO[C@H]1/C=C/O[C@@]2(C)Oc3c(C)c(O)c4c(O)c(c(/C=N/N5CCN(C)CC5)c(O)c4c3C2=O)NC(=O)/C(C)=C\C=C\[C@H](C)[C@H](O)[C@@H](C)[C@@H](O)[C@@H](C)[C@H](OC(C)=O)[C@@H]1C [RIFAMPIN]	0.05 µg/mL (≈ 0.0608 µM)	–
CCc1nc2cc(Cl)ccn2c1C(=O)NCCOc1ccc(Cl)cc1	5.86 µg/mL (≈ 15.5 µM)	–
CCc1nc2ccc(C)cn2c1C(=O)NCCOc1ccc(N2CCN(C)CC2)cc1	4 µg/mL (≈ 9.49 µM)	–
Cc1ccc2nc(C)c(C(=O)NCCOc3ccc(Br)cc3)n2c1	0.031 to 0.125 µg/mL (≈ 0.0798 to 0.322 µM)	half-life [9]: 6.5 min
CCc1nc2ccc(Cl)cn2c1C(=O)NCCOc1ccc(N(C)C)cc1	0.0625 µg/mL (≈ 0.162 µM)	half-life [2]: 162 min; MRT [3]: 98.4 min; Tmax [4]: 15 min; AUC(0-inf) [5]: 3340 ng·h/mL; survival at 168 h [6]: 100%; Cmax [7]: 2120 ng/mL
CCc1nc2ccc(Br)cn2c1C(=O)NCCOc1ccc(Br)cc1	0.025 µg/mL (≈ 0.0535 µM)	half-life [9]: 15.8 min
COc1ccc2nc(C)c(C(=O)NCCOc3ccc(Br)cc3)n2c1	0.028 µg/mL (≈ 0.0693 µM)	half-life [9]: 54.2 min
Cc1nc2ccc([N+](=O)[O-])cn2c1C(=O)NCCOc1ccc(Br)cc1	1.28 µg/mL (≈ 3.05 µM)	–
O=C(NCCOc1ccc(Cl)cc1)c1c(C2CC2)nc2cc(Cl)ccn12	32 µg/mL (≈ 82 µM)	–
CCc1nc2ccc(F)cn2c1C(=O)NCCOc1ccc(Br)cc1	0.202 µg/mL (≈ 0.497 µM)	–
CCCc1nc2ccc(Cl)cn2c1C(=O)NCCOc1ccc(Cl)cc1	0.631 µg/mL (≈ 1.61 µM)	–
COc1ccc2nc(C)c(C(=O)NCCOc3ccc(N4CCN(C)CC4)cc3)n2c1	0.5 µg/mL (≈ 1.18 µM)	–
CCCc1nc2ccc(C)cn2c1C(=O)NCCOc1ccc(Cl)cc1	0.631 µg/mL (≈ 1.7 µM)	–
NNC(=O)c1ccncc1 [ISONIAZID]	0.049 µg/mL (≈ 0.357 µM)	–
CCc1nc2ccc(Cl)cn2c1C(=O)NCCOc1ccc(N2CCN(c3ccc(F)cc3)CC2)cc1	0.0625 µg/mL (≈ 0.12 µM)	half-life [2]: 265 min; MRT [3]: 214 min; Tmax [4]: 80 min; AUC(0-inf) [5]: 11100 ng·h/mL; survival at 168 h [6]: 100%; Cmax [7]: 3330 ng/mL
O=C(NCCOc1ccc(Br)cc1)c1c(C2CC2)nc2ccc(F)cn12	0.928 µg/mL (≈ 2.22 µM)	–
CCc1nc2ccc(C)cn2c1C(=O)NCCOc1ccc(Br)cc1	0.275 µg/mL (≈ 0.684 µM)	–
CCc1nc2ccc(C)cn2c1C(=O)NCCOc1ccc(N2CC3CCCCC3C2)cc1 (configuration not stated)	0.0625 µg/mL (≈ 0.14 µM)	survival at 168 h [6]: 0%
CCCc1nc2ccc(Cl)cn2c1C(=O)NCCOc1ccc(Br)cc1	0.054 µg/mL (≈ 0.124 µM)	–
CCc1nc2ccc(Br)cn2c1C(=O)NCCOc1ccc(N2CC3CCCCC3C2)cc1 (configuration not stated)	0.0625 µg/mL (≈ 0.122 µM)	Activity [8]: Toxic
CCc1nc2ccc(Cl)cn2c1C(=O)NCCOc1ccc(Cl)cc1	0.029 µg/mL (≈ 0.0767 µM)	half-life [9]: 12.9 min
CCc1nc2ccc(Cl)cn2c1C(=O)NCCOc1ccc(Br)cc1	0.023 µg/mL (≈ 0.0544 µM)	half-life [9]: 35.2 min
Cc1nc2c(C)cccn2c1C(=O)NCCOc1ccc(Br)cc1	13.9 µg/mL (≈ 35.9 µM)	–
